MITF TRPM1 HTS – activators of MITF-driven TRPM1 promoter activity in SK-MEL-5 cells; SK-MEL-5 TRPM1-promoter luciferase, 24 h; % of positive control, neutral wells = 0; activation, % at 12.5 µM; 0.75% of 300,000 active;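 active = mean activation of at least 80% with every replicate also reaching 80%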;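 note: 0% = neutral control wells and 100% = parthenolide positive control wells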
Wnt bcat act – Wnt/beta-catenin pathway activation | AID 743398 | activation, % at 9.35 µM | Wnt/beta-catenin reporter cell assay, activator, plate reader | 1.2% of 300,000 active; in the data active = activation above about 30%, passing the limit was not always enough;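 note: 0% = neutral control wells and 100% = positive control wells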
Env fusion inh – HIV envelope-mediated fusion inhibition; HeLa-JRFL Env/CEM21 cell fusion, luciferase; inhibition, % at 12.3 µM; 1.1% of 360,000 active;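 active = mean replicate inhibition score of at least 50 and every replicate individually at or above 50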;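 note: 0% = plate neutral controls and 100% = maraviroc near 300 nM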
ERAP1 inh – inhibitors of human ERAP1 aminopeptidase. Q9NZ08. recombinant ERAP1, Leu-AMC fluorescence, 60 min. inhibition, % at 10.7 µM. 0.15% of 340,000 active. AID 652197;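 active = mean replicate inhibition of at least 30%, or all replicates individually reaching that 30% level; inactive = mean below 30% and not every replicate reaching it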;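 note: 0% = neutral control wells and 100% = L-leucinethiol positive control wells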
Target sequence (Q9NZ08 whole entry, looked up): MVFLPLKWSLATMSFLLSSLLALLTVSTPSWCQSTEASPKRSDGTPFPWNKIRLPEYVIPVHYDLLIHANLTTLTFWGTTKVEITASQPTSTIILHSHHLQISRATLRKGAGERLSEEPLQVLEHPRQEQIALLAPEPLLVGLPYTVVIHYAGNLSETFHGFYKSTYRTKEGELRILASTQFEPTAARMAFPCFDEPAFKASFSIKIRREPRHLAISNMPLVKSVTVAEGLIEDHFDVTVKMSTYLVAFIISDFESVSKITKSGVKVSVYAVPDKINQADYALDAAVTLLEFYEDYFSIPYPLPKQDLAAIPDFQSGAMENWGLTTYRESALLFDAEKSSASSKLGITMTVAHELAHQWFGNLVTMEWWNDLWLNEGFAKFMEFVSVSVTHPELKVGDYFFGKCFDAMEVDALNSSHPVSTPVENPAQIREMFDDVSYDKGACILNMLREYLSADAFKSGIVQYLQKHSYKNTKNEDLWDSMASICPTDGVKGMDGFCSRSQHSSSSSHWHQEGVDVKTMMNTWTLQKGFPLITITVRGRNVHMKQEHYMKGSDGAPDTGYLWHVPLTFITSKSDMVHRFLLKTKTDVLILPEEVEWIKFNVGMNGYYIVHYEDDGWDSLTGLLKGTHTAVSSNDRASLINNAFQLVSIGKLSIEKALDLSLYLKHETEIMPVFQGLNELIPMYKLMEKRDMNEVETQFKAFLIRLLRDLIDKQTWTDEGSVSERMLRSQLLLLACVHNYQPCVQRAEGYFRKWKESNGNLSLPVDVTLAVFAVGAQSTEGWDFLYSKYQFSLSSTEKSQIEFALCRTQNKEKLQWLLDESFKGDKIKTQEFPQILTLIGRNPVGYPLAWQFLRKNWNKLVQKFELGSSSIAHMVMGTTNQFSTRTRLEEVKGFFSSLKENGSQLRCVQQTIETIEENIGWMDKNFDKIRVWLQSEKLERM
esBAF inh – SWI/SNF esBAF complex inhibition | reporter increase, % at 12.5 µM | mouse ES cells, Bmi1-luciferase knock-in reporter, 24 h; 100% = twice the neutral-well signal | 2% of 350,000 active; in the data active = activation above about 40%;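 note: 0% = median of the plate's neutral control wells and 100% = double that signal; a rise in the Bmi1 reporter signal indicates esBAF inhibition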
Cneo AK release – causes C. neoformans cell lysis | lysis activity, % at 15 µM | adenylate kinase release luminescence, 4 h; normalised: neutral wells 0, clomiphene wells 100 | AID 651654 | 0.2% of 360,000 active;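 active = mean lysis activity across replicates of at least 80%, whatever share of replicates individually reach that level; inactive = mean lysis activity below 80%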
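Schedule: static 4 h at 37 °C with compound, 1 h detection; system: C. neoformans cells; benchmarks: Clomiphene as positive control; buffer or medium: fresh YPD medium; measure: luminescence rise reflecting yeast cell lysis; measured by: luminescent adenylate kinase detection reagent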
Starred values were filed as active, the others as inactive; [ ] = remark or other dose. Hits are enriched below; roughly 3.5% of the tested compounds scored in any of these assays.

How did Cc1noc(C)c1S(=O)(=O)Nc1ccc2c(c1)C(=O)N([C@@H](C)CO)C[C@H](C)[C@@H](CN(C)S(=O)(=O)c1ccc(F)cc1)O2 do in these assays?
Env fusion inh: -1[16.7 µM]; ERAP1 inh: -11; esBAF inh: 1

What do the screens show for `c1ccc(-n2ncc3c(NCCN4CCOCC4)ncnc32)cc1`?
MITF TRPM1 HTS: 38; Wnt bcat act: 47*; Env fusion inh: -24; esBAF inh: 47*; Cneo AK release: 1

How did Cc1nc(C)c(-c2ccc(SCc3ccccc3F)nn2)s1 do in these assays?
MITF TRPM1 HTS: 76; Wnt bcat act: 10; Env fusion inh: -19; ERAP1 inh: 2; esBAF inh: 69*; Cneo AK release: -1

Results for COc1ccc(NC(=O)c2cc(-c3ccccc3Cl)no2)cc1 ?
MITF TRPM1 HTS: 24; Cneo AK release: 0

Results for CCOc1ccc(/C=N/NC(=O)Nc2ccccc2)cc1 ?
MITF TRPM1 HTS: 122*; Wnt bcat act: 13; Env fusion inh: -196; ERAP1 inh: 6

What do the screens show for `CCc1ccc(-c2csc(-c3c[nH]c4ccccc34)n2)cc1`?
MITF TRPM1 HTS: 68; Env fusion inh: -25; esBAF inh: 66*; Cneo AK release: -2

Results for COc1cc(C=C2C(=O)c3ccccc3C2=O)cc(OC)c1 ?
Wnt bcat act: 2; Env fusion inh: 8; ERAP1 inh: -2

What do the screens show for `Cc1noc(C)c1S(=O)(=O)Nc1ccc2c(c1)C(=O)N([C@@H](C)CO)C[C@H](C)[C@@H](CN(C)C(=O)C1CCCCC1)OCCCC[C@H](C)O2`?
Env fusion inh: -11[16.7 µM]; ERAP1 inh: -3; esBAF inh: 1; Cneo AK release: 7

What do the screens show for `O=C(Nc1ccc(F)cc1)N1CC(=O)N2[C@H](CO)[C@@H](c3ccc(Br)cc3)[C@@H]2C1`?
ERAP1 inh: -2

What do the screens show for `Cc1cccc(C(=O)NCCc2ccccc2)c1`?
MITF TRPM1 HTS: 105*; Wnt bcat act: inconclusive; Env fusion inh: -19; ERAP1 inh: 3; esBAF inh: 2; Cneo AK release: -6

What do the screens show for `CCC(=O)Nc1ccccc1C(=O)OCC(=O)c1ccc2ccccc2c1`?
MITF TRPM1 HTS: 8; Wnt bcat act: 50*; Env fusion inh: -36; esBAF inh: 19; Cneo AK release: 8

What do the screens show for `CC(=O)Nc1cccc(NC(=O)c2cccc3cccnc23)c1`?
MITF TRPM1 HTS: 7; Wnt bcat act: 2; Env fusion inh: -44; ERAP1 inh: -2; esBAF inh: 6; Cneo AK release: -1

How did COc1ccc(C(=O)Nc2cccc(OC(=O)c3ccc(C)c(C)c3)c2)cc1 do in these assays?
MITF TRPM1 HTS: 36; Wnt bcat act: 16; esBAF inh: 22; Cneo AK release: -1

How did CC(C)C#Cc1cnc2c(c1)C(=O)N([C@H](C)CO)C[C@@H](C)[C@H](CN(C)C(=O)c1cnccn1)O2 do in these assays?
Env fusion inh: -22[16.7 µM]; ERAP1 inh: -6; esBAF inh: 3; Cneo AK release: -1

Results for Cc1ccc2c(Cl)c(C(=O)NCCc3ccccc3)sc2c1 ?
MITF TRPM1 HTS: 106*; Env fusion inh: -46; Cneo AK release: 2

How did CCN(CC)c1ccc(/C=N/NC(=O)Nc2ccccc2)cc1 do in these assays?
MITF TRPM1 HTS: 50; Wnt bcat act: 43*; Env fusion inh: -52; ERAP1 inh: -1

What do the screens show for `O=C(C[C@@H]1C[C@H]2c3cc(NS(=O)(=O)c4ccc(F)cc4)ccc3O[C@H]2[C@H](CO)O1)NCc1cccc(F)c1`?
Env fusion inh: -14[16.7 µM]; ERAP1 inh: 3; esBAF inh: 19; Cneo AK release: -1

Results for COCC(=O)N(C)C[C@@H]1Oc2ncc(-c3ccccc3OC)cc2C(=O)N([C@H](C)CO)C[C@H]1C ?
Env fusion inh: -39[16.7 µM]; ERAP1 inh: -1; esBAF inh: -4; Cneo AK release: 5

Results for O=C(Oc1ccc(Cl)cc1)N1CCOCC1 ?
MITF TRPM1 HTS: 1; Wnt bcat act: 0; Env fusion inh: -4; ERAP1 inh: -3; esBAF inh: 16; Cneo AK release: 0

Results for Cc1cccc(C(=O)Nc2cccc(C(=O)N/N=C/c3ccc4c(c3)OCO4)c2)c1 ?
MITF TRPM1 HTS: 55; Wnt bcat act: 15; Env fusion inh: -10; ERAP1 inh: 1; esBAF inh: 60*; Cneo AK release: -2

What do the screens show for `Cn1c2ccccc2c2nnc(NN)nc21`?
MITF TRPM1 HTS: -23; Wnt bcat act: -1; Env fusion inh: 27; esBAF inh: 5; Cneo AK release: -6

How did O=C(CCNC(=O)c1ccc(Br)cc1)NC1CCCCCC1 do in these assays?
MITF TRPM1 HTS: -3; Wnt bcat act: -1; Env fusion inh: 7; ERAP1 inh: -6; esBAF inh: 3; Cneo AK release: 0

What do the screens show for `CN(C)CC(=O)N1[C@H](C#N)[C@@H](c2ccc(/C=C/c3ccccc3)cc2)[C@H]1CO`?
Env fusion inh: -40[16.7 µM]; ERAP1 inh: 0; esBAF inh: 10; Cneo AK release: 0

How did Cc1cc(N2CCCC2=O)cc(C)c1S(=O)(=O)NCCOc1ccc(C(C)(C)C)cc1 do in these assays?
MITF TRPM1 HTS: 10; Wnt bcat act: 3; Env fusion inh: 85*; ERAP1 inh: 5; Cneo AK release: 0

What do the screens show for `Cc1ccc2nc(-c3ccc(NC(=S)NC(=O)C(C)C)cc3)sc2c1`?
MITF TRPM1 HTS: 96*; Wnt bcat act: 23; ERAP1 inh: 3; esBAF inh: 39; Cneo AK release: -2

Results for O=C(c1cccc(Br)c1)c1coc2ccc(O)cc12 ?
MITF TRPM1 HTS: 90*; Wnt bcat act: -4; ERAP1 inh: 1; esBAF inh: 70*; Cneo AK release: -1

What do the screens show for `CCC(=O)NC(=S)Nc1ccc(-c2nc3ccc(C)cc3s2)cc1`?
MITF TRPM1 HTS: 113*; Wnt bcat act: 36*; Env fusion inh: -68; esBAF inh: inconclusive; Cneo AK release: -2
